Reference: ChEMBL document CHEMBL1157145, “Cytotoxic activity of proflavine diureas: synthesis, antitumor, evaluation and DNA binding properties of 1',1''-(acridin-3,6-diyl)-3',3''-dialkyldiureas” (Bioorg Med Chem, 2008)
Activity calls are given as the source filed them. The rule behind the calls is not given here.

Assays:
[1] = tested on: HCT-116; assay: Cell cycle arrest in human HCT116 cells assessed as accumulation at G2/M phase at 5.10 uM after 24 hrs; type: functional
Outline: (§1)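 Cells seeded at 8 · 10^5 per 60 mm dish, allowed to settle 24 h (37 °C, 5% CO2), then exposed to the drug for 24 or 48 h. Adherent plus floating cells (5 · 10^5) were fixed in cold 70% ethanol at −20 °C overnight, treated with RNase A (100 µg/mL) and stained with propidium iodide (20 µg/mL) in Vindelov's solution for 30 min at RT. Flow cytometry used 488 nm excitation, FL-2 at 585 ± 21 nm, and histograms were modelled for G0/G1, S and G2/M fractions.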

[2] = tested on: HCT-116; assay: Cell cycle arrest in human HCT116 cells assessed as accumulation at G2/M phase at 5.10 uM after 48 hrs; type: functional; outline: as §1
[3] = tested on: HCT-116; assay: Induction of DNA fragmentation in human HCT116 cells after 48 hrs; type: functional, cell-based
Outline: (§2)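 HCT-116 cells were treated for 24 or 48 h. Adherent and floating cells (5 × 10^5) were pooled, fixed in cold 70% ethanol and held overnight at −20 °C. Samples were treated with RNase A (100 µg/mL) and stained with propidium iodide (20 µg/mL) in Vindelov's solution for 30 min at RT. Flow cytometry used 488 nm excitation with emission at 585 nm. Subdiploid (subG0/G1) particles were scored on a logarithmic scale, with debris gated out on FSC × SSC.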

[4] = tested on: DNA; assay: Binding affinity to calf thymus DNA at 4 uM by fluorescence spectrophotometric titration; type: nucleic-acid assay; details: Bos taurus
Outline: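 ctDNA sonicated in TE buffer, concentration taken from A260 and given in base pairs. Compound (4 µM) in 0.01 M Tris, pH 7.4, 25 °C titrated with ctDNA (0–55 µM bp) until spectra stopped changing. Excitation 424 nm, slit widths 10 nm; binding constant derived from the change in emission.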

[5] = tested on: DNA; assay: Binding affinity to calf thymus DNA at 50 uM by circular dichroism spectrophotometric titration; type: nucleic-acid assay; details: Bos taurus
[6] = tested on: HeLa; assay: Cytotoxicity against human HeLa cells after 48 hrs by MTT assay; type: functional, cell-based
[7] = tested on: HeLa; assay: Cytotoxicity against human HeLa cells after 72 hrs by MTT assay; type: functional, cell-based
[8] = tested on: HCT-116; assay: Cytotoxicity against human HCT116 cells after 48 hrs by MTT assay; type: functional, cell-based; details: HCT-116, 48 h
[9] = tested on: HCT-116; assay: Cytotoxicity against human HCT116 cells after 72 hrs by MTT assay; type: functional, cell-based; details: Homo sapiens, HCT-116, 72 h
[10] = tested on: HeLa; assay: Antiproliferative activity against human HeLa cells assessed as increase of floating cells in total cell population at 7.80 uM after 24 hrs; type: functional
Outline: (§3)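 Cells seeded (8 · 10^5 per 60 mm dish), allowed to settle 24 h at 37 °C, 5% CO2, then treated with a single concentration for 24 or 48 h. Adherent and floating cells counted by Coulter counter. Total cell number given as % of untreated control; floating cells as % of total cell number.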

[11] = tested on: HeLa; assay: Antiproliferative activity against human HeLa cells assessed as decrease in total cell population at 7.80 uM after 24 hrs; type: functional; set-up: scale not given: the % may be the effect or the level left; outline: as §3
[12] = tested on: HeLa; assay: Antiproliferative activity against human HeLa cells assessed as increase of floating cells in total cell population at 7.80 uM after 48 hrs; type: functional; outline: as §3
[13] = tested on: HeLa; assay: Antiproliferative activity against human HeLa cells assessed as decrease in total cell population at 7.80 uM after 48 hrs; type: functional; set-up: scale not given: the % may be the effect or the level left; outline: as §3
[14] = tested on: HCT-116; assay: Antiproliferative activity against human HCT116 cells assessed as increase of floating cells in total cell population at 5.10 uM after 24 hrs; type: functional; outline: as §3
[15] = tested on: HCT-116; assay: Antiproliferative activity against human HCT116 cells assessed as decrease in total cell population at 5.10 uM after 24 hrs; type: functional; set-up: scale not given: the % may be the effect or the level left; outline: as §3
[16] = tested on: HCT-116; assay: Antiproliferative activity against human HCT116 cells assessed as increase of floating cells in total cell population at 5.10 uM after 48 hrs; type: functional; outline: as §3
[17] = tested on: HCT-116; assay: Antiproliferative activity against human HCT116 cells assessed as decrease in total cell population at 5.10 uM after 48 hrs; type: functional; set-up: scale not given: the % may be the effect or the level left; outline: as §3
[18] = tested on: HeLa; assay: Induction of apoptosis in human HeLa cells at 7.80 uM after 24 hrs; type: functional
Outline: (§4)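 After 24 or 48 h of drug exposure, all cells were collected, combining trypsinised adherent cells with floating cells from the medium. Cells (1 × 10^6) were fixed in cold 70% ethanol overnight at −20 °C and stained with DAPI (10 µg/mL) for 30 min in the dark at RT. Under fluorescence microscopy, 300 cells per sample were scored, with condensed or fragmented nuclei counted as apoptotic.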

[19] = tested on: HeLa; assay: Induction of apoptosis in human HeLa cells at 7.80 uM after 48 hrs; type: functional; outline: as §4
[20] = tested on: HCT-116; assay: Induction of apoptosis in human HCT116 cells at 5.10 uM after 24 hrs; type: functional; outline: as §4
[21] = tested on: HCT-116; assay: Induction of apoptosis in human HCT116 cells at 5.10 uM after 48 hrs; type: functional; outline: as §4
[22] = tested on: HCT-116; assay: Induction of DNA fragmentation in human HCT116 cells after 24 hrs; type: functional, cell-based; outline: as §2
[23] = tested on: HeLa; assay: Cell cycle arrest in human HeLa cells assessed as accumulation at G0/G1 phase at 7.80 uM after 24 hrs; type: functional; outline: as §1
[24] = tested on: HeLa; assay: Cell cycle arrest in human HeLa cells assessed as accumulation at G0/G1 phase at 7.80 uM after 48 hrs; type: functional; outline: as §1
[25] = tested on: HCT-116; assay: Cell cycle arrest in human HCT116 cells assessed as accumulation at G0/G1 phase at 5.10 uM after 24 hrs; type: functional
Outline: (§5)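 Adherent plus floating cells (5 · 10^5) collected 24 or 48 h after treatment, fixed in cold 70% ethanol at −20 °C overnight, washed in PBS. RNase A (100 µg/mL) and propidium iodide (20 µg/mL) in Vindelov's solution, 30 min at RT. Flow cytometry with 488 nm excitation, emission 585 ± 21 nm; % cells per cycle phase from DNA content histograms.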

[26] = tested on: HCT-116; assay: Cell cycle arrest in human HCT116 cells assessed as accumulation at G0/G1 phase at 5.10 uM after 48 hrs; type: functional; outline: as §5
[27] = tested on: HeLa; assay: Cell cycle arrest in human HeLa cells assessed as accumulation at S phase at 7.80 uM after 24 hrs; type: functional; outline: as §1
[28] = tested on: HeLa; assay: Cell cycle arrest in human HeLa cells assessed as accumulation at S phase at 7.80 uM after 48 hrs; type: functional; outline: as §1
[29] = tested on: HCT-116; assay: Cell cycle arrest in human HCT116 cells assessed as accumulation at S phase at 5.10 uM after 24 hrs; type: functional; outline: as §1
[30] = tested on: HCT-116; assay: Cell cycle arrest in human HCT116 cells assessed as accumulation at S phase at 5.10 uM after 48 hrs; type: functional; outline: as §1
[31] = tested on: HeLa; assay: Cell cycle arrest in human HeLa cells assessed as accumulation at G2/M phase at 7.80 uM after 24 hrs; type: functional; outline: as §1
[32] = tested on: HeLa; assay: Cell cycle arrest in human HeLa cells assessed as accumulation at G2/M phase at 7.80 uM after 48 hrs; type: functional; outline: as §1

`CCCCCNC(=O)Nc1ccc2cc3ccc(NC(=O)NCCCCC)cc3nc2c1.Cl` was tested, and the Activity [1] was 44.05%, the Activity [2] was 37.04% and the Activity [3] was “Active”. The K [4] was 1.7 ×10⁵ /M, the Activity [5] was “Active” and the IC50 [6] was 7.78 µM. For the same molecule, the IC50 [7] was 13.3 µM, the IC50 [8] was 5.12 µM and the IC50 [9] was 3.48 µM. For the same molecule, the Activity [10] was 3.86%, the Activity [11] was 87.47% and the Activity [12] was 3.62%. The Activity [13] was 101.34%, the Activity [14] was 78.81% and the Activity [15] was 45.85%. For the same molecule, the Activity [16] was 88.58%, the Activity [17] was 21.22% and the Activity [18] was 1.33%. It also gave an Activity [19] of 0.89%, an Activity [20] of 10.67% and an Activity [21] of 11.33%. The Activity [22] was “Active”, the Activity [23] was 61% and the Activity [24] was 72.24%. For the same molecule, the Activity [25] was 38.62%, the Activity [26] was 40.8% and the Activity [27] was 25.46%. It also gave an Activity [28] of 17.38%, an Activity [29] of 17.34% and an Activity [30] of 22.16%. It also gave an Activity [31] of 13.54% and an Activity [32] of 10.39%.
